Calls of active or inactive are those of the source.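 The calls were made as follows, unless noted: active = current rise at least 3 SD above the untreated control mean in each of two repeat wells; inactive = the rest.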
Columns and labels:
[1] = thallium flux activation in parental CHO cells, counter-screen for KCNQ1 potentiator project (AID 493006;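 active = duplicate-averaged activation above buffer control mean plus 5 SD of those controls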); settings: parental CHO-K1 cells, FluxOR thallium flux, at 10 µM; active compounds read high
Summary of the method: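 Assay system: Untransfected host CHO-K1 cells with FluxOR thallium dye | Probe or stimulus: Potassium/thallium depolarization pulse | Schedule: Overnight 37 °C plating, 90 min RT dye, 20 min compound | Detection: Kinetic thallium-flux fluorescence | Read-out: Max-minus-min fluorescence over baseline, percent of buffer-to-R-L3 span | Benchmarks: Low control buffer, high control R-L3 activator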

[2] = target: Potassium voltage-gated channel subfamily KQT member 1 (Homo sapiens) (UniProt P51787); experiment: KCNQ1 potassium channel potentiators, confirmation, FluxOR thallium flux, CHO cells, duplicates (AID 493007;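 active = potentiation averaged over duplicate wells exceeding buffer-only control mean by more than 3 SD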;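 as to outcome: cells depolarized by a potassium plus thallium sulfate stimulus after compound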); settings: KCNQ1 cell line, FluxOR thallium flux fluorescence, at 10 µM; active compounds read high, % of reference activator effect, buffer zero
Potassium voltage-gated channel subfamily KQT member 1 (Homo sapiens), sequence (P51787 whole entry, looked up): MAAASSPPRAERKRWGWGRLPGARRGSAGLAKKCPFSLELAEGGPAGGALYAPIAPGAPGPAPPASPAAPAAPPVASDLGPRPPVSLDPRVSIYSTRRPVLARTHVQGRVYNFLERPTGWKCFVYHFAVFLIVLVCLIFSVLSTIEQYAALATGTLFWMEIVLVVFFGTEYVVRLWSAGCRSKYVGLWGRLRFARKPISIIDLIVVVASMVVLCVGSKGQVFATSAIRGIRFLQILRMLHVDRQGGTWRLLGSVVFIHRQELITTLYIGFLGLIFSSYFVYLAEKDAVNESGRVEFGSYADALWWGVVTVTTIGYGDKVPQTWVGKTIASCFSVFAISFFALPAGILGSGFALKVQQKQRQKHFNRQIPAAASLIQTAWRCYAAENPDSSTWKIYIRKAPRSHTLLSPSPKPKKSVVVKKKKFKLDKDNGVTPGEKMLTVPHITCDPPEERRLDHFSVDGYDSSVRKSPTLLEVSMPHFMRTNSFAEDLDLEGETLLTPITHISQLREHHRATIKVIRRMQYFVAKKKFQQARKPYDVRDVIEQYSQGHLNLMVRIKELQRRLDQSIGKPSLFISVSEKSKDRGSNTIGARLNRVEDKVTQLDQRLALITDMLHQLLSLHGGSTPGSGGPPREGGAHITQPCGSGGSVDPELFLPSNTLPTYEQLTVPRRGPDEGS
Summary of the method: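 Material: KCNQ1-expressing CHO cell line; Incubation: FluxOR dye loading 90 min, compound exposure 20 min, room temperature; Detection: FluxOR Tl+ flux fluorescence, 10 s baseline plus 110 s recording; Read-out: percent activation between buffer and R-L3 responses; Control set: buffer-only wells as 0% and R-L3 activator as 100%; Replication: duplicate wells per compound.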

[3] = target: Potassium voltage-gated channel subfamily KQT member 2 (Rattus norvegicus) (UniProt O88943); experiment: rat KCNQ2 channel potentiation, selectivity assay for KCNQ1 potentiator project, KCNQ2-CHO-K1 cells (AID 493009;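 active = mean duplicate potentiation above the buffer control mean plus 5 SD of buffer wells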;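 also: assay conditions were tuned for KCNQ1 rather than KCNQ2 modulators; signal is max minus min fluorescence divided by baseline after thallium stimulus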); settings: FluxOR thallium flux fluorescence, at 10 µM; active compounds read high, scaled: buffer 0, activator control 100
Potassium voltage-gated channel subfamily KQT member 2 (Rattus norvegicus), sequence (O88943 whole entry, looked up): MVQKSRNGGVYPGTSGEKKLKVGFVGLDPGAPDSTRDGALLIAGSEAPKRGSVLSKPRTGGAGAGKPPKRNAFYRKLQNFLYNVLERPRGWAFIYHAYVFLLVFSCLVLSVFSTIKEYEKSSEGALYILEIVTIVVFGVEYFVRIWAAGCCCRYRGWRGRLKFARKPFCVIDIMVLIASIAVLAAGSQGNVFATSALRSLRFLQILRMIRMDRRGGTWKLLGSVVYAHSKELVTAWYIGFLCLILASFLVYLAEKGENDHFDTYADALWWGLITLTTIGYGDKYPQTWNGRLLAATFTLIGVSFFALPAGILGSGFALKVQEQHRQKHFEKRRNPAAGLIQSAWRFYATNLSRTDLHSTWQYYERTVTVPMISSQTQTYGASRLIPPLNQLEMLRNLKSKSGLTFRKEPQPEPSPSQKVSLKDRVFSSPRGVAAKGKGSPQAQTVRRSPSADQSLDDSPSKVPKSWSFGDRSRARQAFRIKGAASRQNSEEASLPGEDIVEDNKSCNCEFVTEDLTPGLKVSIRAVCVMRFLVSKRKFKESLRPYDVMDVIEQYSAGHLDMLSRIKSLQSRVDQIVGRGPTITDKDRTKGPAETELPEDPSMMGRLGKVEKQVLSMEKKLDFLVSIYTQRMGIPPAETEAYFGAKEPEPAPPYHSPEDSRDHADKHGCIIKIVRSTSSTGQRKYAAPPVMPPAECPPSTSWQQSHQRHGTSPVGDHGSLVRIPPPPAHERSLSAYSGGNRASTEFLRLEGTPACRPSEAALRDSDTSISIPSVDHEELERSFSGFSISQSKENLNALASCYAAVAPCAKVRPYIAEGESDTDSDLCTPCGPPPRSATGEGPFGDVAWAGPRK

[4] = target: Potassium voltage-gated channel subfamily KQT member 1 (Homo sapiens) (UniProt P51787); experiment: KCNQ1 channel current potentiators, confirmation, orthogonal assay for KCNQ1 potentiator project, IonWorks patch clamp, KCNQ1-CHO cells (AID 493184); settings: automated patch clamp current, at 10 µM; active compounds read high
Summary of the method: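 assay system = KCNQ1-expressing CHO cells | medium = external bath solution at pH 7.4 | probe or stimulus = 2,000 ms depolarization, -90 to +40 mV | compound dosing = 10 µM final, single point | measured by = automated voltage clamp, amphotericin B perforated patch | measure = percent current increase versus pre-compound level | replication = duplicates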

Structure (SMILES) | outcome [1] | outcome [2] | outcome [3] | outcome [4] | activation [1] | potentiation [2] | potentiation [3]
OCCN1CCN(CCCN2c3ccccc3Sc3ccc(Cl)cc32)CC1 | inactive | inactive | inactive | inactive | – | – | –
O=C(CN1C(=O)CNC1=O)Nc1cccc(C(F)(F)F)c1 | inactive | inactive | inactive | inactive | – | – | –
CC(C)NC(=O)C1(S(=O)(=O)c2ccccc2)CC=CC1 | inactive | inactive | inactive | inactive | – | – | –
CCOc1ccc2c(c1)C(NC(C)=O)C(=O)N2CCN1CCOCC1 (stereo not given) | inactive | inactive | inactive | inactive | – | – | –
O=C(N/N=C/c1cccnc1)c1ccco1 | inactive | inactive | inactive | inactive | – | – | –
CCOC(=O)c1sc2nc(C)[nH]c(=S)c2c1C | – | – | – | inactive | 198% (active) | 52% (active) | 214% (active)
O=C(CNc1ccc2c(c1)OCO2)N/N=C\c1cn(Cc2ccccc2)c2ccccc12 | inactive | inactive | inactive | inactive | – | – | –
O=c1c2cccnc2[nH]c(=S)n1CCC1=CCCCC1 | – | – | – | inactive | 258% (active) | 64% (active) | 229% (active)
CC1CCN(c2ncnc3ccccc23)CC1 | inactive | inactive | inactive | inactive | – | – | –
O=C(NCc1ccccn1)c1ccc(COc2ccc(Cl)cc2)o1 | – | – | – | inactive | 138% (active) | 26.5% (active) | 156% (active)
O=C(NC(=S)Nc1ccccc1N1CCCC1)c1ccccc1Br | – | – | – | inactive | 179% (active) | 55% (active) | 202% (active)
Cc1ccc(C2C(/C=C3/SC(=S)NC3=O)=C(c3cccs3)Oc3ccccc32)cc1 (stereo not given) | – | – | inactive | inactive | 142% (active) | 33% (active) | –
O=C(CCC(=O)c1ccc(F)cc1)Nc1cc(Cl)cc(Cl)c1 | inactive | inactive | inactive | inactive | – | – | –
O=C(COC(=O)CNC(=O)c1ccc(Cl)cc1Cl)Nc1cccc(S(=O)(=O)N2CCCC2)c1 | inactive | inactive | inactive | inactive | – | – | –
COc1ccc(-c2cc(C(=O)Nc3c(Cl)cc(Cl)cc3Cl)c3ccccc3n2)cc1OC | inactive | inactive | inactive | inactive | – | – | –
Cc1ccc(SCc2[nH]nc3c2C(c2ccco2)C(C#N)=C(N)O3)cc1 (stereo not given) | inactive | inactive | inactive | inactive | – | – | –
Nc1c(C(=O)Nc2ccc(F)cc2)nnn1-c1cccc(C(F)(F)F)c1 | inactive | inactive | inactive | inactive | – | – | –
CCC(/C=N/NC(=O)C1COc2ccccc2O1)CC (stereo not given) | inactive | inactive | inactive | inactive | – | – | –
CC(/C=C1\SC(=S)N(NS(=O)(=O)c2ccc(C)cc2)C1=O)=C\c1ccccc1 | – | – | – | inactive | 507% (active) | 424% (active) | 666% (active)
COc1ccc(-c2nc(=S)c3ccc4ccccc4c3[nH]2)cc1 | – | – | – | inactive | 207% (active) | 83.5% (active) | 180% (active)
COc1ccccc1C(=O)NNC(=O)C(=O)NC1CCCCC1 | – | – | – | inactive | 262% (active) | 67.5% (active) | 262% (active)
Cc1nn(CC2CC2)c(=O)n1-c1ccc(F)cc1 | inactive | inactive | inactive | inactive | – | – | –
CC1Oc2ccccc2OC1(O)c1ccccn1 (stereo not given) | – | – | – | inactive | 142% (active) | 26.5% (active) | 142% (active)
Cc1nc2sc(C(c3ccccc3)N3CCN(C(=O)c4ccco4)CC3)c(O)n2n1 (stereo not given) | inactive | inactive | inactive | inactive | – | – | –
C/C(=N/NC(=O)c1ccc(Br)o1)c1ccc(C)o1 | inactive | inactive | inactive | inactive | – | – | –
CN(C(=O)CSc1ncnc2sc(-c3ccccc3)cc12)C1CCS(=O)(=O)C1 (stereo not given) | – | – | – | inactive | 529% (active) | 176% (active) | 501% (active)
Cc1cccc(-n2c(C)cc(/C=N/NC(N)=S)c2C)c1 | inactive | inactive | inactive | inactive | – | – | –
Cc1ccc2nsnc2c1S(=O)(=O)Nc1cccc2nsnc12 | – | – | – | inactive | 143% (active) | 26% (active) | 174% (active)
COc1ccc(NC(=O)C(=O)NNC(=O)c2ccc(Cl)cc2Cl)cc1 | – | – | – | inactive | 412% (active) | 200% (active) | 492% (active)
O=C(NC(=S)Nc1ccccc1N1CCCC1)c1cccs1 | – | – | – | inactive | 150% (active) | 104% (active) | 212% (active)
